Assay results: ChEMBL document CHEMBL4334455, “Synthesis of Usnic Acid Derivatives and Evaluation of Their Antiproliferative Activity against Cancer Cells” (J Nat Prod, 2019)
Values belong to the compound of their own block, whether it stands above or below them. The source made the active and inactive calls. The rule behind the calls is not given here.

Experiments:
[1] = tested on: HeLa; assay: Cell cycle arrest in human HeLa cells assessed as accumulation of cells at S phase at 8.7 uM after 24 hrs by propidium iodide staining based flow cytometric analysis; format: functional
[2] = tested on: HeLa; assay: Cell cycle arrest in human HeLa cells assessed as accumulation of cells at G2/M phase at 8.7 uM after 24 hrs by propidium iodide staining based flow cytometric analysis; format: functional
[3] = tested on: MCF7; assay: Antiproliferative activity against human MCF7 cells assessed as reduction in cell viability after 24 hrs by MTT assay; format: functional, cell-based; settings: for IC50: MCF7, 24 h
How it was run: (§1)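 Cells seeded at 4 × 10³/well for 24 h runs and for PC-3, or 2 × 10³/well for MCF-7 and HeLa 48 h runs, and attached overnight. Medium replaced with compound-containing medium for 24 or 48 h. MTT (4 mg mL⁻¹) added for the final 3 h, formazan dissolved in DMSO, absorbance read at 570 nm (reference 660 nm). IC₅₀ calculated from at least three independent experiments in duplicate, mean ± SE.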

[4] = tested on: MCF7; assay: Antiproliferative activity against human MCF7 cells assessed as reduction in cell viability after 48 hrs by MTT assay; format: functional, cell-based; how it was run: as §1
[5] = tested on: HeLa; assay: Antiproliferative activity against human HeLa cells assessed as reduction in cell viability after 24 hrs by MTT assay; format: functional, cell-based; how it was run: as §1
[6] = tested on: HeLa; assay: Antiproliferative activity against human HeLa cells assessed as reduction in cell viability after 48 hrs by MTT assay; format: functional, cell-based; how it was run: as §1
[7] = tested on: PC-3; assay: Antiproliferative activity against human PC3 cells assessed as reduction in cell viability after 24 hrs by MTT assay; format: functional, cell-based; settings: PC-3, 24 h; how it was run: as §1
[8] = tested on: PC-3; assay: Antiproliferative activity against human PC3 cells assessed as reduction in cell viability after 48 hrs by MTT assay; format: functional, cell-based; settings: PC-3, 48 h; how it was run: as §1
[9] = Cytotoxicity against human HDFa cells assessed as reduction in cell viability after 24 hrs by MTT assay; format: cell-based; how it was run: as §1
[10] = Cytotoxicity against human HDFa cells assessed as reduction in cell viability after 48 hrs by MTT assay; format: cell-based; how it was run: as §1
[11] = tested on: MCF7; assay: Induction of cell cycle arrest in human MCF7 cells assessed as accumulation of cells at G0/G1 phase at 2.9 uM after 24 hrs by Propidium iodide staining based flow cytometric analysis (reference value: 47.8 +/- 0.42%); format: functional
[12] = tested on: MCF7; assay: Induction of cell cycle arrest in human MCF7 cells assessed as accumulation of cells at G0/G1 phase at 8.7 uM after 24 hrs by Propidium iodide staining based flow cytometric analysis (reference value: 47.8 +/- 0.42%); format: functional
[13] = tested on: MCF7; assay: Induction of cell cycle arrest in human MCF7 cells assessed as accumulation of cells at S phase at 2.9 uM after 24 hrs by Propidium iodide staining based flow cytometric analysis (reference value: 23.75 +/- 1.87%); format: functional
[14] = tested on: MCF7; assay: Induction of cell cycle arrest in human MCF7 cells assessed as accumulation of cells at S phase at 8.7 uM after 24 hrs by Propidium iodide staining based flow cytometric analysis (reference value: 23.75 +/- 1.87%); format: functional
[15] = tested on: MCF7; assay: Induction of cell cycle arrest in human MCF7 cells assessed as accumulation of cells at G2/M phase at 2.9 uM after 24 hrs by Propidium iodide staining based flow cytometric analysis (reference value: 27 +/- 2.97%); format: functional
[16] = tested on: MCF7; assay: Induction of cell cycle arrest in human MCF7 cells assessed as accumulation of cells at G2/M phase at 8.7 uM after 24 hrs by Propidium iodide staining based flow cytometric analysis (reference value: 27 +/- 2.97%); format: functional
[17] = tested on: HeLa; assay: Induction of cell cycle arrest in human HeLa cells assessed as accumulation of cells at G0/G1 phase 2.4 to 7.2 uM after 24 hrs by propidium iodide staining based flow cytometric analysis (reference value: 44%); format: functional
[18] = tested on: HeLa; assay: Cell cycle arrest in human HeLa cells assessed as reduction in cell population at G2/M phase at 2.4 to 7.2 uM after 24 hrs by propidium iodide staining based flow cytometric analysis; format: functional
[19] = tested on: HeLa; assay: Cell cycle arrest in human HeLa cells assessed as reduction in cell population at S phase at 2.4 to 7.2 uM after 24 hrs by propidium iodide staining based flow cytometric analysis; format: functional
[20] = tested on: MCF7; assay: Cytostatic activity against human MCF7 cells measured after 24 hrs by MTT assay; format: functional, cell-based; how it was run: as §1
[21] = tested on: PC-3; assay: Cytostatic activity against human PC3 cells measured after 24 hrs by MTT assay; format: functional, cell-based; how it was run: as §1
[22] = tested on: HeLa; assay: Cytostatic activity against human HeLa cells measured after 24 hrs by MTT assay; format: functional, cell-based; how it was run: as §1
[23] = tested on: HeLa; assay: Induction of cell cycle arrest in human HeLa cells assessed as accumulation of cells at G0/G1 phase after 24 hrs by propidium iodide staining based flow cytometric analysis; format: functional

Structure (SMILES): CC(=O)c1c(O)c(C)c(O)c2c1OC1=CC(=O)C(C(C)=O)C(=O)C12C (stereo in doubt; (+)-1) [listing 1 of 2 here]
- Activity [1]: Active
- Activity [2]: Active

Structure (SMILES): CC(=O)c1c(O)c(C)c(O)c2c1OC1=CC(=O)C(C(C)=O)C(=O)C12C (stereo in doubt; (-)-1) [listing 1 of 2 here]
- IC50 [3]: > 10 µM
- IC50 ([4]; Homo sapiens, MCF7, 48 h): > 10 µM
- IC50 [5]: > 10 µM
- IC50 ([6]; Homo sapiens, HeLa, 48 h): > 10 µM
- IC50 [7]: > 10 µM
- IC50 [8]: > 10 µM
- IC50 [9]: > 10 µM
- IC50 [10]: > 10 µM
- Activity [11]: 46.95%
- Activity [12]: 52.35%
- Activity [13]: 22.9%
- Activity [14]: 20.6%
- Activity [15]: 28.25%
- Activity [16]: 24.95%

Structure (SMILES): CC(=O)c1c(O)c(C)c(O)c2c1OC1=Cc3c(c(C)nn3-c3ccc(C)cc3)C(=O)C12C (racemic)
- inhibition [3]: inactive
- inhibition [4]: inactive

Structure (SMILES): CC(=O)c1c(O)c(C)c(O)c2c1OC1=Cc3c(c(C)nn3-c3ccc(F)cc3)C(=O)C12C (racemic)
- inhibition [3]: inactive
- inhibition [4]: inactive

Structure (SMILES): CC(=O)c1c(O)c(C)c(O)c2c1OC1=CC(=O)C(C(C)=O)C(=O)C12C (stereo in doubt; (-)-1) [listing 2 of 2 here]
- Activity [1]: Active
- Activity [2]: Active

Structure (SMILES): CC(=O)c1c(O)c(C)c(O)c2c1OC1=Cc3c(c(C)nn3-c3ccc(Cl)c(Cl)c3)C(=O)C12C (racemic)
- inhibition [3]: inactive
- inhibition [4]: inactive

Structure (SMILES): COc1ccc(-n2nc(C)c3c2C=C2Oc4c(C(C)=O)c(O)c(C)c(O)c4[C@]2(C)C3=O)cc1
- inhibition [3]: inactive
- inhibition [4]: inactive

Structure (SMILES): CC(=O)c1c(O)c(C)c(O)c2c1OC1=Cc3c(c(C)nn3-c3ccccc3)C(=O)[C@]12C
- inhibition [3]: inactive
- inhibition [4]: inactive

Structure (SMILES): COc1ccc(-n2nc(C)c3c2C=C2Oc4c(C(C)=O)c(O)c(C)c(O)c4C2(C)C3=O)cc1 (racemic)
- inhibition [3]: inactive
- inhibition [4]: inactive

Structure (SMILES): CC(=O)c1c(O)c(C)c(O)c2c1OC1=Cc3c(c(C)nn3-c3ccccc3)C(=O)C12C (racemic)
- inhibition [3]: inactive
- inhibition [4]: inactive

Structure (SMILES): CC(=O)c1c(O)c(C)c(O)c2c1OC1=Cc3c(c(C)nn3-c3ccc(Cl)c(Cl)c3)C(=O)[C@]12C
- inhibition [3]: inactive
- inhibition [4]: inactive

Structure (SMILES): CC(=O)c1c(O)c(C)c(O)c2c1OC1=Cc3c(c(C)nn3-c3ccc(F)cc3)C(=O)[C@]12C
- inhibition [3]: inactive
- inhibition [4]: inactive

Structure (SMILES): CC(=O)c1c(O)c(C)c(O)c2c1OC1=Cc3c(c(C)nn3-c3ccc(C)cc3)C(=O)[C@]12C
- inhibition [3]: inactive
- inhibition [4]: inactive

- IC50 [3]: > 10 µM
- IC50 ([4]; Homo sapiens, MCF7, 48 h): > 10 µM
- IC50 [5]: 2.7 µM
- IC50 ([6]; Homo sapiens, HeLa, 48 h): 1.2 µM
- IC50 [7]: > 10 µM
- IC50 [8]: > 10 µM
Structure (SMILES): CC(=O)c1c(O)c(C)c(O)c2c1OC1=Cc3c(c(C)nn3C)C(=O)[C@]12C
- IC50 [9]: > 10 µM
- IC50 [10]: > 10 µM
- Activity [17]: 51 - 65%
- Activity [18]: Active
- Activity [19]: Active
- Activity [20]: inactive
- Activity [21]: inactive
- Activity [22]: inactive

- IC50 [3]: > 10 µM
- IC50 ([4]; Homo sapiens, MCF7, 48 h): > 10 µM
- IC50 [5]: 2.7 µM
- IC50 ([6]; Homo sapiens, HeLa, 48 h): 1.1 µM
- IC50 [7]: > 10 µM
- IC50 [8]: > 10 µM
Structure (SMILES): CC(=O)c1c(O)c(C)c(O)c2c1OC1=Cc3c(c(C)nn3C)C(=O)C12C (racemic)
- IC50 [9]: > 10 µM
- IC50 [10]: > 10 µM
- Activity [17]: 51 - 65%
- Activity [23]: Dose-dependent effect
- Activity [18]: Active
- Activity [19]: Active
- Activity [20]: inactive
- Activity [21]: inactive
- Activity [22]: inactive

Structure (SMILES): CC(=O)c1c(O)c(C)c(O)c2c1OC1=CC(=O)C(C(C)=O)C(=O)C12C (stereo in doubt; (+)-1) [listing 2 of 2 here]
- IC50 ([4]; mcf7): 10 to 75.7 µM
- IC50 ([6]; hela): 10 to 23.7 µM
- Activity [11]: 46%
- Activity [12]: 50.6%
- Activity [13]: 23%
- Activity [14]: 22.4%
- Activity [15]: 28.8%
- Activity [16]: 24.8%
